Ecoli rRNA inh – reduced GFP signal of wild-type E. coli, primary screen, bacterial rRNA inhibitor project, GFP/RFP fluorescence, OD600, single point; E. coli WT GFP vs humanized-ribosome RFP mutants, 24 h; stronger effect = lower value; DMSO median 0, no signal -100; actives 1.6% (n = 350,000); GFP signal change (wild-type ribosome), % (no concentration beside the values);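 active = significant combined selectivity score with lowered wild-type GFP, culture density cut under 30%, mutant RFP and density less affected; inactive = any of these conditions unmet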
EWS-Fli inh – EWS/Fli-driven NR0B1 reporter inhibitors, primary screen, A673 cells, NR0B1 luciferase, luminescence, MLPCN library; viability-normalised; inhibition, % at 12.6 µM; actives 0.67% (n = 350,000); AID 651661, 2012;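 active = mean inhibition of at least 50% after viability correction, with every replicate also passing that limit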;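 also: firefly luciferase signal divided by Alamar Blue viability fluorescence both relative to DMSO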
E-selectin induc – E-selectin induction in HUVECs, primary screen, imaging, HUVEC, immunofluorescence imaging, single point; normalized: neutral wells 0, TNF-alpha wells 100; activation, % at 7.58 µM; actives 0.37% (n = 260,000);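 active = mean E-selectin-positive cell signal at least 10% of the positive control, reached in at least 60% of replicates, without over 20% cell loss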
Target sequence (P16581 whole entry, looked up): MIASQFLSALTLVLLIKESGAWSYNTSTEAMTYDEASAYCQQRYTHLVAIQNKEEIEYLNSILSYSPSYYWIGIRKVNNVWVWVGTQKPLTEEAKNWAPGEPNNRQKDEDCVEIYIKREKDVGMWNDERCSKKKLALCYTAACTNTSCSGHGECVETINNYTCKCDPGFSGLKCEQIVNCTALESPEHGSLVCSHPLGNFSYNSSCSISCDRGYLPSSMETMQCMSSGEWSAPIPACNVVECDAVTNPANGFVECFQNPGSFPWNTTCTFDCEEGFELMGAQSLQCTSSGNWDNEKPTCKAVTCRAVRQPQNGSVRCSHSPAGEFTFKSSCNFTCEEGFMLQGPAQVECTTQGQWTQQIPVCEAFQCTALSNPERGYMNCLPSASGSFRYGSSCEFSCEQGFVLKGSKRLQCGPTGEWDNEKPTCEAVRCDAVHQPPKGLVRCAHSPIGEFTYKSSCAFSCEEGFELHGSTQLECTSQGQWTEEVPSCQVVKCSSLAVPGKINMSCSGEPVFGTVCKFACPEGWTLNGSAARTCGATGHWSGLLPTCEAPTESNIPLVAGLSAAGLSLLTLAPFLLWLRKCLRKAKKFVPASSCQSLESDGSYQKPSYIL
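Test system: HUVEC; input: 3,000 HUVEC/well; measured by: immunofluorescence imaging; read-out: % PE-positive cells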
LGR2 inh – inhibitors of bursicon-induced LGR2 CRE-luciferase signal, primary screen, cell-based, HEK293, CRE-luciferase reporter, bursicon stimulation; Drosophila bursicon receptor LGR2 (rickets); bursicon-stimulated, 4 h; inhibition, % at 9.99 µM; actives 0.35% (n = 380,000); AID 720647, 2013;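 active = drop in luminescence signal, shown as inhibition above about 50% in the replicate tests, limit read from the data, passing the limit was not always enough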;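 also: agonist challenge used bursicon conditioned medium at about half maximal strength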
* hit, by the source's call; / = no result shown; ! = not active in a repeat. Hits are enriched below; roughly 2.4% of the tested compounds scored in any of these assays.

SMILES	Ecoli rRNA inh	EWS-Fli inh	E-selectin induc	LGR2 inh
COc1ccc(S(=O)(=O)N(C)C[C@H]2Oc3ccc(NC(=O)c4ccncc4)cc3C(=O)N([C@H](C)CO)C[C@@H]2C)cc1	-4.0	-1.0	53.6*	10.1
CCCNC(=O)N(C)C[C@@H]1Oc2ncc(C3=CCCC3)cc2C(=O)N([C@H](C)CO)C[C@H]1C	-1.8	-2.4	57.9*	4.1
CCCCN1CC(N2CCN(Cc3ccccc3)CC2)CS1(=O)=O (stereo not given)	-31.9*	-2.3	/	-9.0
NC1=C(Cl)C(=O)c2ccc(S(N)(=O)=O)cc2C1=O	-45.6	65.1*	-0.3	104.7*
c1ccc(-c2csc(-c3cccnc3)n2)cc1	-21.1	-22.8	0.4	-78.4
CCOC(=O)Nc1nc2ccc(Cn3cccc3)cc2[nH]1	5.4	51.3*	0.7	-32.7
COc1ccc2c3c(n(C)c2c1)[C@H](CO)N(C(=O)C1CCOCC1)CC31CCN(Cc2cccc(F)c2)CC1	-4.6	29.9	0.0	-3.0
O=S(=O)(NCc1cc(-c2ccccc2)no1)c1ccc(Cl)cc1	/	/	0.3	/
Cc1ccc(-c2ccc(C3[C@H]4CNC[C@@H]3N4Cc3nccs3)cc2)cc1 (stereo not given in full)	-0.2	/	-0.1	0.1
CC(C)CC#Cc1cnc2c(c1)C(=O)N([C@@H](C)CO)C[C@H](C)[C@@H](CN(C)C(=O)CN1CCOCC1)O2	-0.7	-13.8	0.1	-8.0
Cc1cccc(N2CCN(C(=O)c3ccc4[nH]c(C)c(C)c4c3)CC2)c1C	1.7	54.1*	2.3	-9.6
CCCN(C)C[C@H]1Oc2cc(C#CC3CCCCC3)ccc2S(=O)(=O)N([C@@H](C)CO)C[C@H]1C	2.6	10.8	-0.2	-0.7
C[C@@H]1CCCCO[C@@H](CN(C)C(=O)c2ccccc2)[C@@H](C)CN([C@@H](C)CO)C(=O)c2cc(NS(=O)(=O)c3cn(C)cn3)ccc2O1	3.1	7.8	-0.2	4.3
CCC(=O)N(C)C[C@H]1Oc2cc(Br)ccc2S(=O)(=O)N([C@H](C)CO)C[C@@H]1C	-0.7	1.9	0.0	-1.6
Cc1c(Cc2ccccc2)sc(NC(=O)C(C)(C)C)c1C(N)=O	-29.9*	17.1	0.1	-2.5
C=CCOC(=O)C1=C[C@H](c2coc3ccccc3c2=O)C[C@H](OCc2ccc(CO)cc2)O1	-21.0*	-11.0	1.0	1.4
Cc1cc(S(=O)(=O)Nc2ccc3ccccc3c2)c(C)s1	-50.6*	31.0	/	18.7
COc1ccc(N(CC(=O)N2CCC(Cc3ccccc3)CC2)S(C)(=O)=O)cc1	-21.1*	12.5	/	-9.3
COc1cc(NC(=O)N2CCNC2=O)cc(C(=O)Nc2cccc(C(F)(F)F)c2)c1	7.4	59.4*	2.0	-5.1
O=C(CSc1ccncc1)Nc1ccc(S(=O)(=O)Nc2nccs2)cc1	5.2	-7.1	0.7	6.9
CN(c1ccccc1)S(=O)(=O)c1ccc(-c2ccccc2)cc1	-23.6*	-6.4	0.6	-9.7
COc1ccc(NC(=S)Nc2ncccc2C)c(OC)c1	-31.4*	-35.3	/	-39.1
COc1ccc(Oc2ccc(/C=C/C(=O)c3ccc(O)cc3)cc2[N+](=O)[O-])cc1	/	74.6*	/	/
Cc1noc(C)c1S(=O)(=O)Nc1ccc2c(c1)C(=O)N([C@@H](C)CO)C[C@H](C)[C@@H](CN(C)C(=O)Nc1ccc3c(c1)OCO3)OCCCC[C@@H](C)O2	1.5	-44.0	-0.4	5.9
C[C@@H]1CN([C@H](C)CO)C(=O)c2cc(-c3cccnc3)cnc2O[C@H]1CN(C)Cc1ccc(-c2ccccc2)cc1	4.3	57.3*	0.2	20.2
SMILES	Ecoli rRNA inh	EWS-Fli inh	E-selectin induc	LGR2 inh
COc1cc(C(=O)N/N=C/c2sccc2C)cc(OC)c1OC	20.5	55.0*	0.1	9.0
COCC#Cc1ccc2c(c1)O[C@H](CN(C)Cc1ccc(F)cc1)[C@H](C)CN([C@H](C)CO)S2(=O)=O	4.0	21.8	-0.2	-18.6
CSc1ccccc1NC(=O)CN(C)CC(=O)c1c(C)[nH]c2ccccc12	-20.9*	10.1	/	-8.5
COc1ccccc1NC(=O)CSc1ccc(-c2cccs2)nn1	-27.2*	-0.3	11.3	-7.9
CN(C)C(=O)C[C@H]1CC[C@H]2[C@@H](COC[C@H](O)CN2S(=O)(=O)c2ccccc2)O1	1.4	/	0.0	2.6
COc1ccc(CN(C)C(=O)C23CC4CC(CC(Cl)(C4)C2)C3)c(OC)c1OC	-28.9*	4.0	/	-3.3
CN(C)C(=O)c1cccc(-c2ccc(C3[C@H]4CNC[C@@H]3N4Cc3nccs3)cc2)c1 (stereo not given in full)	2.7	5.3	-0.1	1.0
Cn1nc(C(F)(F)F)c2cc(C(=O)O)sc21	2.6	0.2	/	/
Cc1ccccc1-c1cnn(-c2cccc([N+](=O)[O-])c2)c1N	-46.0*	-29.6	/	-19.7
C[C@H](CO)N1C[C@H](C)[C@@H](CN(C)Cc2ccc(-c3ccccc3)cc2)Oc2ccc(NS(=O)(=O)c3cn(C)cn3)cc2CC1=O	6.3	/	/	/
O=C(CN1C(=O)c2cccc3cccc(c23)C1=O)NCCCO	-20.7	-2.0	63.5*	2.6
CC(C)NC(=O)N(C)C[C@@H]1Oc2ccc(NC(=O)Cc3cn(C)c4ccccc34)cc2C(=O)N([C@H](C)CO)C[C@H]1C	0.1	10.8	48.6*	1.7
Cn1nc(C(F)(F)F)c2cc(C(=O)Nc3ccc(C(F)(F)F)cc3)sc21	-39.2*	8.1	3.0	24.4
C[C@@H]1CN([C@@H](C)CO)C(=O)c2cc(NS(=O)(=O)c3ccc(F)cc3)ccc2O[C@@H](C)CCCCO[C@@H]1CN(C)Cc1ccc2c(c1)OCO2	1.4	3.0	/	2.6
CN1C(=O)c2cc(NC(=O)c3cccc(F)c3)ccc2OC[C@H]2O[C@@H](CC(=O)N3CCc4ccccc4C3)CC[C@@H]21	-26.2*	6.3	0.3	19.0
CCNC(=O)C[C@H]1CC[C@H]2[C@@H](COC[C@H](O)CN2C(=O)C2CCOCC2)O1	6.8	-5.4	-0.1	3.1
O=C(O)COc1ccc(/C=N/n2c(COc3ccccc3)nc3ccccc3c2=O)cc1	-9.2	-23.9	/	6.0
Cc1cccc(NC(=S)NCCSc2ccc(Cl)cc2)c1	-36.8*	9.7	-0.9	-0.6
Cc1ccnc(Nc2nc3ccccc3o2)n1	3.6	47.9	/	54.2*
Cc1ccc(CSc2nnc(C(F)(F)F)n2Cc2ccc(F)cc2)cc1	-27.1*	-19.1	/	-10.7
COc1cccc(Nc2nc(N)nc(CCl)n2)c1	-3.4	58.6*	0.0	-40.4
COc1ccc2c3c(n(C)c2c1)[C@@H](CO)N(C(=O)Cc1ccccc1)CC31CCN(C(C)=O)CC1	-1.0	-5.2	-0.3	-17.9
CCC(=O)N1[C@@H]2c3ccc(-c4ccccc4F)c(=O)n3C[C@H]1[C@H](CO)[C@H]2C(=O)NC1CCCC1	2.1	-5.5	0.1	-11.7
COC(=O)c1cc(C(=O)c2c(C)cc3ccccn23)cc([N+](=O)[O-])c1	-21.6*	3.2	0.1	-1.9
O=C(N[C@H]1CC[C@@H](CCNC(=O)C2CCCCC2)O[C@@H]1CO)c1ccncc1	2.6	0.1	0.1	-2.4

Screening results from PubChem.
